Assay results collected from several papers.
Protocols differ between the studies behind these lines.
Target: Mitogen-activated protein kinase kinase kinase 11 (MAP3K11, Homo sapiens, UniProt Q16584)

CC(=O)N1CCC(c2ccc(C(=O)NC(=N)N)cc2C(F)(F)F)CC1  remaining binding (cell-free assay, competition with immobilised ligand; 1 µM): 100%
COc1cc2ncnc(Nc3ccc(F)c(Cl)c3)c2cc1OCCCN1CCOCC1  remaining signal (cell-free assay; 0.5 µM): 102%
COc1cc(Nc2cnc(C#N)c(O[C@H](C)CN(C)C)n2)ncc1-c1cnn(C)c1  remaining activity (enzyme activity, inhibitor, radiometric; 1 µM): 68%
O=C(NCCCNc1nc(Nc2cccc(NC(=O)N3CCCC3)c2)ncc1I)c1cccs1  remaining activity (enzyme activity, inhibitor, radiometric; 1 µM): 1%
Cc1ccc(NC(=O)c2ccc(CN3CCN(C)CC3)cc2)cc1Nc1nc(-c2cccnc2)cs1  remaining signal (cell-free assay; 0.5 µM): 101%
N#Cc1ccc(Nc2ccc3[nH]c(=O)[nH]c3c2)c(Cl)c1  remaining binding (cell-free assay, competition with immobilised ligand; 1 µM): 100%
CN1CC(Oc2cnc(C#N)cc2-c2ccn3nc(NC(=O)C4CC4)cc3c2)C1  inhibition (enzyme activity, inhibitor; 1 µM): 5%
O=C(NCCCNc1nc(Nc2cccc(NC(=O)N3CCCC3)c2)ncc1Br)C1CCC1  remaining activity (enzyme activity, inhibitor, radiometric; 1 µM): -3%
COc1cc(/C=C/C(=O)CC(=O)/C=C/c2ccc(O)c(OC)c2)ccc1O  activity vs control (enzyme activity, inhibitor; 1 µM): 14%
O=C1NC(=O)c2cc(Nc3ccc(F)cc3)c(Nc3ccc(F)cc3)cc21  remaining signal (cell-free assay; 0.5 µM): 98.4%
Cc1nn(CC(F)(F)F)cc1Nc1nccc(NCCc2cnc[nH]2)n1  remaining activity (enzyme activity, inhibitor, radiometric; 1 µM): 94%
COCCOc1nc(-c2ccc(Cl)nc2)nc2c1CN(C(=O)c1ncn3ccccc13)CC2  remaining binding (cell-free assay, competition with immobilised ligand; 0.1 µM): 100%
c1cc(CN2CCOCC2)cc(Nc2nccc(NCCc3cnc[nH]3)n2)c1  remaining activity (enzyme activity, inhibitor, radiometric; 1 µM): 82%
CC(C)(O)c1cncc(-c2nc3ccc(F)cc3n2C2CC2)c1  remaining binding (cell-free assay, competition with immobilised ligand; 1 µM): 100%
Cc1nn(CC(F)(F)F)cc1Nc1ncc(Br)c(NCc2ccc(S(N)(=O)=O)cc2)n1  remaining activity (enzyme activity, inhibitor, radiometric; 1 µM): 82%
CN(C)c1ncnc(-c2ccc3nc(Nc4cc(CN5CCN(C(=O)CC(F)(F)F)CC5)ccn4)[nH]c3c2)c1Cl  remaining binding (cell-free assay, competition with immobilised ligand; 1 µM): 100%
O=C(Nc1cnn(-c2csc(C(=O)NC3COC3)c2)c1)Nc1c(F)cccc1Cl  remaining activity (enzyme activity, inhibitor; 5 µM): 84.7%
CCc1ccccc1C(=O)Nc1n[nH]c2c(C)c(F)c(C3C(C#N)=C(C)N(C)C(C)=C3C#N)cc12  remaining binding (cell-free assay, competition with immobilised ligand; 1 µM): 88%
CNC(=O)c1cc(Oc2ccc(NC(=O)Nc3ccc(Cl)c(C(F)(F)F)c3)cc2)ccn1  remaining signal (cell-free assay; 0.5 µM): 98.3%
